# Active and inactive are the calls of the source. No cut-off for these calls is given here.
# Assays:
# [1] = target: T1, Retinol-binding protein 4 (Homo sapiens, UniProt P02753); experiment: Displacement of [3H]-all-trans-retinol from biotinylated human urine derived RBP4 measured after 16 hrs by scintillation proximity assay
# Transthyretin [2] = target: T2, Transthyretin (Homo sapiens, UniProt P02766); experiment: Stabilization of human His-tagged TTR (Gly21 to Glu147) expressed in HEK293 cells assessed as reduction in acid-induced protein aggregation by measuring increase in TTR monomer level at 50 uM incubated for 72 hrs at pH 4 by Western blot; type: cell-based
# Method in brief: (§1)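 Human TTR (2 μL of 167 μM) incubated in 50 mM sodium acetate pH 4.0, 100 mM KCl, with or without 50 μM compound (DMSO vehicle), 72 h at 37 °C. Neutralized with 500 mM sodium phosphate pH 8.0 plus CHAPS, cross-linked, then run on SDS-PAGE and anti-TTR Western blot. Pixel volumes of high-molecular-weight and monomer bands quantified. At least three independent experiments; one-way ANOVA with Holm–Sidak test.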
# Transthyretin [3] = target: T2, Transthyretin; experiment: Stabilization of human His-tagged TTR (Gly21 to Glu147) expressed in HEK293 cells assessed as reduction in acid-induced protein aggregation by measuring reduction in high molecular aggregates at 50 uM incubated for 72 hrs at pH 4 by Western blot analysis relative to control; type: cell-based; method in brief: as §1
# Transthyretin [4] = target: T2, Transthyretin; experiment: Displacement of FITC-diclofenac from human plasma derived TTR measured after overnight incubation by fluorescence polarization assay; type: cell-free
# Method in brief: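 Incubated overnight at 4 °C, then fluorescence polarization read. Nonspecific binding defined with 500 μM unlabeled diclofenac.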
# Mus musculus = experiment: Effect on serum TTR level in CD-1 mouse at 25 mg/kg, po administered via gavage; type: functional, organism-based
# CYP3A4 = CYP3A4 (Homo sapiens, UniProt P08684); experiment: Inhibition of recombinant human CYP3A4 expressed in insect cell microsomes at 10 uM using fluorescence probe as substrate measured after 15 to 45 mins in presence of NADPH by fluorescence assay relative to control; type: ADME, Microsome; settings: time 15-45 min
# CYP3A4, sequence (P08684 whole entry): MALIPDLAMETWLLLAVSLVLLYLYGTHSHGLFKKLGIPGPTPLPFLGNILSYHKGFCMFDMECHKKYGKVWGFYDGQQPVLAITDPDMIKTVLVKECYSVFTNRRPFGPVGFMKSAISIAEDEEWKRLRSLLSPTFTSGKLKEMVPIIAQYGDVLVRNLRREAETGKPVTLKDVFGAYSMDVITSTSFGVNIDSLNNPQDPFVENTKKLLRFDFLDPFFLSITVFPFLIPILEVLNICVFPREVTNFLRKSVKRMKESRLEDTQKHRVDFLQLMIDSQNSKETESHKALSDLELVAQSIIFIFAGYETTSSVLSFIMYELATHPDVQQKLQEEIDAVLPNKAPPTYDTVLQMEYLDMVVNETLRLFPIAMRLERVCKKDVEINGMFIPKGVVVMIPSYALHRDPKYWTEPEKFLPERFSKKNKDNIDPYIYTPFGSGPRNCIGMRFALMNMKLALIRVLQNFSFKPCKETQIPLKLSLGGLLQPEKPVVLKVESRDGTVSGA
# [5] = Apparent terminal phase half life in CD-1 mouse at 2 mg/kg, iv by LC-MS/MS analysis; type: ADME, organism-based; settings: in vivo
# Method in brief: (§2)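 Drug-naive adult male CD-1 mice, three per group, given a single IV 2 mg/kg dose in 3% dimethylacetamide/45% PEG300/12% ethanol/40% sterile water. Blood compound concentrations followed over time. C0 is the observed concentration at time zero, half-life is from the terminal elimination phase, and Vss is at steady state. Reported as mean (SD).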
# [6] = Stability in human liver microsomes assessed as parent compound remaining measured after 30 mins; type: ADME, Microsome; settings: 0.5 h
# Method in brief: (§3)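 Parent compound remaining after 30 min incubation with human, rat, mouse or cynomolgus monkey liver microsomes, expressed as %.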
# [7] = AUC (infinity) in CD-1 mouse at 5 mg/kg, po administered via gavage by LC-MS/MS analysis; type: ADME, organism-based; design: route oral, time infinity, dose 5 mg/kg; settings: in vivo
# Method in brief: (§4)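 Drug-naive adult male CD-1 mice, three per group, given a single oral 5 mg/kg dose in 2% Tween 80 in 0.9% saline. Compound levels measured in blood over time. Values are the mean (SD) of the PK parameters; %F is derived against the 2 mg/kg IV group.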
# [8] = Stability in cynomolgus monkey liver microsomes assessed as parent compound remaining measured after 30 mins; type: ADME, Macaca fascicularis, Microsome; settings: 0.5 h; method in brief: as §3
# [9] = Cmax in CD-1 mouse at 5 mg/kg, po administered via gavage by LC-MS/MS analysis; type: ADME, organism-based; design: route oral, dose 5 mg/kg; settings: in vivo; method in brief: as §4
# [10] = Apparent terminal phase half life in CD-1 mouse at 5 mg/kg, po administered via gavage by LC-MS/MS analysis; type: ADME, organism-based; settings: in vivo; method in brief: as §4
# [11] = Kinetic solubility of the compound in pH 7.4 PBS buffer by UV/VIS-HPLC method; type: physicochemical; settings: read-out: Kinetic_solubility
# Method in brief: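 Kinetic solubility measured in buffer at pH 7.4.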
# CYP2D6 = CYP2D6 (Homo sapiens, UniProt P10635); experiment: Inhibition of recombinant human CYP2D6 expressed in insect cell microsomes at 10 uM using fluorescence probe as substrate measured after 15 to 45 mins in presence of NADPH by fluorescence assay relative to control; type: ADME, Microsome; settings: time 15-45 min
# CYP2D6, sequence (P10635 whole entry): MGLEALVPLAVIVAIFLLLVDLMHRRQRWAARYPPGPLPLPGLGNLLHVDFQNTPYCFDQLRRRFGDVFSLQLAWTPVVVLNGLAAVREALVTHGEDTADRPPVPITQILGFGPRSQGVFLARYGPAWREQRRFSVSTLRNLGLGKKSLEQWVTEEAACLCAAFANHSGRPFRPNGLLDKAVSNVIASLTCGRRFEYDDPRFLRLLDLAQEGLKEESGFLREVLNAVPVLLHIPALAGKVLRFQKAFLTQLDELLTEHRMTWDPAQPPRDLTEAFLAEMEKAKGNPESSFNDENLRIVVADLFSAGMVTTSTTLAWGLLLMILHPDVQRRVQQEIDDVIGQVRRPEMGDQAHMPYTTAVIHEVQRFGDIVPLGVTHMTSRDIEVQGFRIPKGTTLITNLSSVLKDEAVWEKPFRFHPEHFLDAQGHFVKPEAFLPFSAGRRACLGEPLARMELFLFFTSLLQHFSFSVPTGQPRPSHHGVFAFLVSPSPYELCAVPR
# [12] = Stability in CD-1 mouse liver microsomes assessed as parent compound remaining measured after 30 mins; type: ADME, Microsome; settings: 0.5 h; method in brief: as §3
# [13] = Volume of distribution at steady state in CD-1 mouse at 2 mg/kg, iv by LC-MS/MS analysis; type: ADME, organism-based; settings: in vivo; method in brief: as §2
# [14] = Initial drug level in CD-1 mouse at 2 mg/kg, iv by LC-MS/MS analysis; type: ADME, organism-based; settings: in vivo; method in brief: as §2
# [15] = Stability in Sprague-Dawley rat liver microsomes assessed as parent compound remaining measured after 30 mins; type: ADME, Microsome; settings: 0.5 h; method in brief: as §3
# [16] = In vivo antagonist activity at TTR-RBP4 complex in CD-1 mouse assessed as reduction in serum RBP4 level at 25 mg/kg, po administered via gavage measured after 24 hrs by ELISA relative to control; type: functional; design: scale not given: the % may be the effect or the level left
# Method in brief: (§5)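 Male mice received a single oral dose of 25 mg/kg; serum RBP4 was followed over time, with the 6 h and 24 h points reported as % reduction. Three mice per group; values are mean ± SD.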
# CYP2C9 = CYP2C9 (Homo sapiens, UniProt P11712); experiment: Inhibition of recombinant human CYP2C9 expressed in insect cell microsomes at 10 uM using 7-methoxy-4-trifluoromethylcoumarin as substrate measured after 15 to 45 mins in presence of NADPH by fluorescence assay relative to control; type: ADME, Microsome; settings: probe 7-methoxy-4-trifluoromethylcoumarin, time 15-45 min
# CYP2C9, sequence (P11712 whole entry): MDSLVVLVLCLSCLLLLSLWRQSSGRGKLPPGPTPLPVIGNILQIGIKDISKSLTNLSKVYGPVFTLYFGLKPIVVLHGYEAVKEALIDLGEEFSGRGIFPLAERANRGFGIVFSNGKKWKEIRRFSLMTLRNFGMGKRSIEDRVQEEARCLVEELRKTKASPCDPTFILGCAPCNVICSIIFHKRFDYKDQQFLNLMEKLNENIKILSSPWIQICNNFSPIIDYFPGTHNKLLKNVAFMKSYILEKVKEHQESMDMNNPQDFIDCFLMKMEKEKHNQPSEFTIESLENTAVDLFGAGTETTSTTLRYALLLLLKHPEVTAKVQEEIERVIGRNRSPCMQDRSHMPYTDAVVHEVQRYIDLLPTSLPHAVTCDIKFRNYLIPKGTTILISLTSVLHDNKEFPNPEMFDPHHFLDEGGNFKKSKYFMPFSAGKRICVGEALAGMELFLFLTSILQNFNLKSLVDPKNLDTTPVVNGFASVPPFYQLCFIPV
# CYP2C19 = CYP2C19 (Homo sapiens, UniProt P33261); experiment: Inhibition of recombinant human CYP2C19 expressed in insect cell microsomes at 10 uM using fluorescence probe as substrate measured after 15 to 45 mins in presence of NADPH by fluorescence assay relative to control; type: ADME, Microsome; settings: time 15-45 min
# CYP2C19, sequence (P33261 whole entry): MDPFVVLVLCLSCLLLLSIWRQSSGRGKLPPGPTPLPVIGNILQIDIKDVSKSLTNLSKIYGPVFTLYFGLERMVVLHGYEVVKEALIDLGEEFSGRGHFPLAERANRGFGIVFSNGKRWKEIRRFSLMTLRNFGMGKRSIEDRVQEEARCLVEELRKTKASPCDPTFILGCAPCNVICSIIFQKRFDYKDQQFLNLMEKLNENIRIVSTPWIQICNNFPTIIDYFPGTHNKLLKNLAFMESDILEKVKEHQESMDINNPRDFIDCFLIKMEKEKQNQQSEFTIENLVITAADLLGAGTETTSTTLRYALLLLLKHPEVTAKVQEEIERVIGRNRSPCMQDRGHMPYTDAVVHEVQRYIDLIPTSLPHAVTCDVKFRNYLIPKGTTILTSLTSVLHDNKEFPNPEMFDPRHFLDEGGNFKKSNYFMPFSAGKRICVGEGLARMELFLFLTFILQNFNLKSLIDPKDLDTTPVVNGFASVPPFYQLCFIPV
# [17] = In vivo antagonist activity at TTR-RBP4 complex in CD-1 mouse assessed as reduction in serum RBP4 level at 25 mg/kg, po administered via gavage measured after 6 hrs by ELISA relative to control; type: functional; design: scale not given: the % may be the effect or the level left; method in brief: as §5
# [18] = Tmax in CD-1 mouse at 5 mg/kg, po administered via gavage by LC-MS/MS analysis; type: ADME, organism-based; settings: in vivo; method in brief: as §4
# [19] = Oral bioavailability in CD-1 mouse at 5 mg/kg administered via gavage by LC-MS/MS analysis; type: ADME, organism-based; settings: in vivo; method in brief: as §4
# [20] = target: T1, Retinol-binding protein 4; experiment: Displacement of [3H]-all-trans-retinol from MBP-tagged RBP4 (unknown origin) expressed in Escherichia coli assessed as reduction in untagged Eu-labelled TTR-RBP4 interaction measured after overnight incubation by HTRF assay
compound,measurement,setting,value
Cc1cc(C(=O)O)nc(N2CC(Oc3ccccc3C(F)(F)F)C2)n1,IC50,[1],> 3 µM
CC1=C(/C=C/C(C)=C/C=C/C(C)=C/CO)C(C)(C)CCC1,Activity,Transthyretin [2],Active
O=C(O)c1ccc2nc(-c3cc(Cl)cc(Cl)c3)oc2c1,fold change (FC),Transthyretin [3],3.6
same,Activity,Transthyretin [2],Active
COc1ccc(C(F)(F)F)c(OCC2CCN(c3nc(C)cc(C(=O)O)n3)C2)c1 (racemic),IC50,[1],> 3 µM
same,IC50,Transthyretin [4],> 30 µM
Cc1cc(C(=O)O)nc(N2CCC(COc3ccccc3C(F)(F)F)C2)n1 (racemic),Activity,Mus musculus,inactive
same,fold change (FC),Transthyretin [3],4.7
same,inhibition at 10 µM,CYP3A4,2.2%
same,beta t1/2,[5],8.6 h
same,Stabilty,[6],105%
same,AUC,[7],52439 ng·h/mL
same,Stabilty,[8],103%
same,Activity,Transthyretin [2],Active
same,Cmax,[9],3030 ng/mL
same,t1/2,[10],9.9 h
same,solubility kinetic,[11],187 µM
same,inhibition at 10 µM,CYP2D6,18.1%
same,Stabilty,[12],95%
same,Vdss,[13],0.518 L/kg
same,C0,[14],9129 ng/mL
same,Stabilty,[15],93%
same,Activity,[16],64%
same,inhibition at 10 µM,CYP2C9,0%
same,inhibition at 10 µM,CYP2C19,8%
same,Activity,[17],81%
same,Tmax,[18],0.83 h
same,F,[19],52%
Cc1cc(C(=O)O)nc(N2CCC(COc3cccc(Cl)c3C(F)(F)F)C2)n1 (racemic),IC50,[1],0.18 µM
same,IC50,Transthyretin [4],3.9 µM
Cc1cc(C(=O)O)nc(N2CCC(COc3ccc(F)cc3C(F)(F)F)C2)n1 (racemic),IC50,[1],0.24 µM
same,IC50,[20],0.87 µM
same,IC50,Transthyretin [4],3.9 µM
Cc1cc(C(=O)O)nc(N2CCC(COc3cc(C(F)(F)F)cc(C(F)(F)F)c3)C2)n1 (racemic),IC50,[1],1.6 µM
same,IC50,Transthyretin [4],> 30 µM
